Test results as given in ChEMBL document CHEMBL4196179, “Synthesis and Pharmacological Evaluation of Noscapine-Inspired 5-Substituted Tetrahydroisoquinolines as Cytotoxic Agents” (J Med Chem, 2018).
Activity calls are given as the source filed them. The rule behind the calls is not given here.

Legend:
PANC-1 [1] = assay: Cell cycle arrest in human PANC1 cells assessed as increase in accumulation at G2/M phase at 10 uM after 18 hrs by Hoechst 33342 staining based FACS analysis relative to control; format: functional
Procedure, shortened: (§1)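 Cells seeded 48 h beforehand, treated 18 h with test compounds at 10 µM or vincristine at 100 nM, then trypsinised and stained with Hoechst 33342 for 60 min; FACS read at 450 nm; % G2/M increase calculated relative to 0.1% DMSO vehicle; mean ± SEM of three independent experiments.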

MCF7 [2] = assay: Cell cycle arrest in human MCF7 cells assessed as increase in accumulation at G2/M phase at 10 uM after 18 hrs by Hoechst 33342 staining based FACS analysis relative to control; format: functional; procedure, shortened: as §1
MCF7 [3] = assay: Cytotoxicity against human MCF7 cells assessed as reduction in cell viability after 5 days by cellTiter-blue assay; format: functional, cell-based; conditions: MCF7, 120 h
PC-3 = assay: Cytotoxicity against human PC3 cells assessed as reduction in cell viability after 5 days by cellTiter-blue assay; format: functional, cell-based; conditions: PC-3, 120 h
[4] = Binding affinity to recombinant P-gp cys-less mutant (unknown origin) in proteoliposomes assessed as increase in ATP hydrolysis rate after 40 mins by colorimetric assay; design: species or system Homo sapiens
Procedure, shortened: (§2)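 P-gp expressed in High-Five insect cells via recombinant baculovirus, IMAC-purified and reconstituted into proteoliposomes; 0.1-0.5 µg incubated with 2 mM ATP and drug at 10^-9 to 10^-4 M for 40 min at 37 °C; liberated Pi measured colorimetrically; EC50 and extent of stimulation from dose-response fit against drug-free basal activity.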

Homo sapiens [5] = organism: Homo sapiens; assay: Binding affinity to recombinant P-gp cys-less mutant (unknown origin) in proteoliposomes assessed as increase in ATP hydrolysis rate at 10^-9 to 10^-4 M after 40 mins by colorimetric assay relative to basal control; procedure, shortened: as §2
NCI/ADR-RES [6] = assay: Inhibition of P-gp in human NCI/ADR-RES cells assessed as rate of calcein-AM accumulation at 1 uM by fluorescence assay; format: cell-based
Procedure, shortened: (§3)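 Cells seeded at 2 × 10^3/well and grown 2 d, washed and placed in HBSS; test compound added at 2X in HBSS with DMSO ≤1% final, then calcein-AM at 1 µM final; intracellular fluorescence followed over time, rate taken as slope from linear regression.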

Sus scrofa = organism: Sus scrofa; assay: Inhibition of pig tubulin polymerization assessed as Vmax of tubulin polymerization at 10 uM after 60 mins turbidimetric analysis (reference value: 27 +/- 2 milliOD/min)
Homo sapiens [7] = organism: Homo sapiens; assay: Inhibition of P-gp in human NCI/ADR-RES cells assessed as potentiation of vinblastine-induced cytotoxicity by measuring combination index at 0.3 uM compound concentration after 6 days by MTT assay; format: cell-based
NCI/ADR-RES [8] = assay: Antiproliferative activity against human NCI/ADR-RES cells after 6 days by MTT assay; format: functional, cell-based; conditions: 144 h
Procedure, shortened: (§4)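 Cells seeded overnight at 1500/well, then exposed to a range of concentrations for 6 d; viability by MTT (570 nm, background-subtracted, normalised to untreated control = 100%); EC50 from sigmoidal dose-response fit by non-linear least squares; mean ± SEM of at least 8 independent observations. MCF-7 in MEMα + 10% FBS; NCI/AdrRES in DMEM + 10% FCS with periodic 3 µM doxorubicin selection.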

MCF7 [9] = assay: Synergistic antiproliferative activity against human MCF7 cells assessed as reduction in cell viability at 0.1 uM after 6 days in presence of vinblastine by MTT assay; format: functional
PANC-1 [10] = assay: Cell cycle arrest in human PANC1 cells assessed as accumulation at G2/M phase at 10 uM after 18 hrs by Hoechst 33342 staining based FACS analysis (reference value: 13.7%); format: functional
MCF7 [11] = assay: Synergistic antiproliferative activity against human MCF7 cells assessed as reduction in cell viability at 0.3 uM after 6 days in presence of vinblastine by MTT assay; format: functional
MCF7 [12] = assay: Synergistic antiproliferative activity against human MCF7 cells assessed as reduction in cell viability at 1 uM after 6 days in presence of vinblastine by MTT assay; format: functional
PANC-1 [13] = assay: Cell cycle arrest in human PANC1 cells assessed as accumulation at G1 phase at 10 uM after 18 hrs by Hoechst 33342 staining based FACS analysis (reference value: 70.7%); format: functional
PANC-1 [14] = assay: Cell cycle arrest in human PANC1 cells assessed as accumulation at S phase at 10 uM after 18 hrs by Hoechst 33342 staining based FACS analysis (reference value: 11.1%); format: functional
MCF7 [15] = assay: Effect on calcein-AM accumulation in human wild type MCF7 cells at 1 uM by fluorescence assay; format: functional, cell-based; procedure, shortened: as §3
Homo sapiens [16] = organism: Homo sapiens; assay: Inhibition of P-gp in human NCI/ADR-RES cells assessed as potentiation of vinblastine-induced cytotoxicity by measuring combination index at 1 uM compound concentration after 6 days by MTT assay; format: cell-based
Homo sapiens [17] = organism: Homo sapiens; assay: Inhibition of P-gp in human NCI/ADR-RES cells assessed as potentiation of vinblastine-induced cytotoxicity by measuring combination index at 0.1 uM compound concentration after 6 days by MTT assay; format: cell-based
MCF7 [18] = assay: Antiproliferative activity against human MCF7 cells after 6 days by MTT assay; format: functional, cell-based; conditions: MCF7, 144 h; procedure, shortened: as §4

SMILES	Activity (PANC-1 [1]) [%]	Activity (MCF7 [2]) [%]	also measured
CCNC(=O)N1CCc2c(Br)c3c(c(OC)c2C1Cc1ccc(OC)c(OC)c1)OCO3 (stereo not given)	-10	12	–
CCNC(=O)N1CCc2c(Br)c3c(c(OC)c2C1Cc1ccccc1)OCO3 (stereo not given)	-8	1	–
CCNC(=O)N1CCc2c(Br)c3c(c(OC)c2C1c1cccc(OC)c1OC)OCO3 (stereo not given)	14	19	–
COc1ccc(CC2c3c(c(Br)c4c(c3OC)OCO4)CCN2C)cc1OC (stereo not given)	0	19	–
COc1ccc(C2c3c(c(Br)c4c(c3OC)OCO4)CCN2C)cc1OC (stereo not given)	8	20	–
CCNC(=O)N1CCc2c(Br)c3c(c(OC)c2C1Cc1cc(OC)c(OC)c(OC)c1)OCO3 (stereo not given)	-4	5	–
COc1cccc(C2c3c(c(Br)c4c(c3OC)OCO4)CCN2C)c1OC (stereo not given)	16	29	–
COc1ccc(C2c3c(c(Br)c4c(c3OC)OCO4)CCN2C)cc1 (stereo not given)	26	23	–
COc1ccc(CC2c3c(c(Br)c4c(c3OC)OCO4)CCN2C)cc1 (stereo not given)	226	180	–
CCNC(=O)N1CCc2c(Br)c3c(c(OC)c2C1c1ccccc1)OCO3 (stereo not given)	-2	6	–
CCNC(=O)N1CCc2cc3c(c(OC)c2[C@@H]1[C@H]1OC(=O)c2c1ccc(OC)c2OC)OCO3	–	–	EC50 (MCF7 [3]): 3.6 µM; EC50 (PC-3): 6.7 µM
COC(=O)C1=C(C)NC(C)=C(C(=O)OCCN(C)Cc2ccccc2)C1c1cccc([N+](=O)[O-])c1 (stereo not given) [NICARDIPINE]	–	–	EC50 [4]: 4.7 µM; fold change (FC) (Homo sapiens [5]): 13.6; Activity (NCI/ADR-RES [6]): 107 RFU/min
CCNC(=O)N1CCc2c(Br)c3c(c(OC)c2C1Cc1ccc(OC)cc1)OCO3 (stereo not given)	175	208	EC50 [4]: 2.4 µM; Vmax (milli optical density/minute) (Sus scrofa): 20; CI (Homo sapiens [7]): 0.57; IC50 (NCI/ADR-RES [8]): 2.5 µM; CI (MCF7 [9]): 1.09; Activity (PANC-1 [10]): 36.8%; CI (MCF7 [11]): 1.02; CI (MCF7 [12]): 1.5; Activity (PANC-1 [13]): 53.5%; fold change (FC) (Homo sapiens [5]): 6.2; Activity (PANC-1 [14]): 7.7%; Activity (MCF7 [15]): inactive; CI (Homo sapiens [16]): 0.95; Activity (NCI/ADR-RES [6]): 78 RFU/min; CI (Homo sapiens [17]): 0.6; IC50 (MCF7 [18]): 2.7 µM
CCNC(=O)N1CCc2c(Br)c3c(c(OC)c2C1Cc1cccc(OC)c1OC)OCO3 (stereo not given)	28	11	–
